Test results reported in ChEMBL document CHEMBL1772997 (J Med Chem, 2011).
Active and inactive are the calls of the source. The calls are words filed in the database; no cut-off is given here.

Tests used:
[1] = target: T1, Melatonin receptor type 1A (Homo sapiens, UniProt P48039); test: Displacement of [125I]-2-iodomelatonin from human MT1 receptor expressed on CHO cells by microscintillation counting; format: cell-based
[2] = target: T2, Melatonin receptor type 1B (Homo sapiens, UniProt P49286); test: Displacement of [125I]-2-iodomelatonin from human MT2 receptor expressed on CHO cells microscintillation counting; format: cell-based
T2 sequence (P49286 whole entry): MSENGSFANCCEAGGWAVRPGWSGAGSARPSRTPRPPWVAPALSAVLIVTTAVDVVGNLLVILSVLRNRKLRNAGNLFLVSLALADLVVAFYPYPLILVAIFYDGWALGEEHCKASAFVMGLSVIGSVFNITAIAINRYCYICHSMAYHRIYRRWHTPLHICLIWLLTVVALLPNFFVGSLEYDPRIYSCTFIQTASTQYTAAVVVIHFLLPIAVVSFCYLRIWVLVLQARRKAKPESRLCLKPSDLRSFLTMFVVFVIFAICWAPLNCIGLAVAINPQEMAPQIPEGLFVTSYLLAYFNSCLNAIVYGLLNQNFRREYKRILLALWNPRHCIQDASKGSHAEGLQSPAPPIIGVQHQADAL

Homo sapiens = species: Homo sapiens; test: Selectivity ratio, ratio of Ki for human MT1 receptor over Ki for human MT2 receptor
[3] = target: T3, Melatonin receptor type 1B (Homo sapiens) (UniProt P49286); test: Ratio of compound Ki to melatonin Ki for human MT2 receptor expressed on CHO cells by radioligand displacement assay; format: cell-based
T3 sequence (whole entry): T2 sequence (P49286 whole entry)
In short: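 Membranes from CHO cells stably expressing human MT1 or MT2, in 50 mM Tris-HCl pH 7.7. Incubated with 2-[¹²⁵I]iodomelatonin, 40 pM for MT1 or 80 pM for MT2, 150 min at 25 °C. […] IC50 by three-parameter fit, Ki by Cheng–Prusoff using Kd 33.9 pM for MT1 and 72.6 pM for MT2.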

[4] = target: T1, Melatonin receptor type 1A; test: Agonist activity at human MT1 receptor expressed in CHO cells assessed as inhibition of forskolin-induced cAMP accumulation after 30 mins by EnVision Multilabel Plate Readers; format: functional, cell-based
[5] = target: T3, Melatonin receptor type 1B (Homo sapiens); test: Partial agonist activity at human MT2 receptor expressed in CHO cells assessed as inhibition of forskolin-induced cAMP accumulation after 30 mins by EnVision Multilabel Plate Readers relative to control; format: functional, cell-based
In short: (§1)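 Stable CHO line expressing human MT2, suspended in modified HBSS with 5 mM HEPES pH 7.4, 0.1% BSA, 100 μM IBMX and 100 μM Ro20-1724; 6 × 10⁴ cells/well. Compound added, then forskolin (final 2 μM), 30 min at room temperature; AlphaScreen cAMP read after 12 h in dark.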

[6] = target: T3, Melatonin receptor type 1B (Homo sapiens); test: Agonist activity at human MT2 receptor expressed in CHO cells assessed as inhibition of forskolin-induced cAMP accumulation after 30 mins by EnVision Multilabel Plate Readers relative to control; format: functional, cell-based; in short: as §1
Mus musculus [7] = test: Chronobiotic activity in ICR mouse assessed as reentrainment for 8 hrs advance of dark phase at 3 mg/kg, ip administered 1 hr before dark period once daily for 3 days by running-wheel activity assay; format: functional, organism-based; design: dose 3 mg/kg
In short: (§2)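 Male ICR mice (6 weeks old), housed individually with running wheels under 12/12 light/dark, habituated at least 2 weeks; dark phase then advanced 8 h and kept 14 days. Dosed ip once daily 1 h before dark from shift day, suspended in 0.5% methylcellulose saline, 10 mL/kg. Days to reentrainment: onset advanced >7 h for ≥3 consecutive days, else scored 14 days.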

[8] = target: T2, Melatonin receptor type 1B; test: Agonist activity at human MT2 receptor expressed in CHO cells assessed as inhibition of forskolin-induced cAMP accumulation after 30 mins by EnVision Multilabel Plate Readers; format: functional, cell-based
Mus musculus [9] = test: Chronobiotic activity in ICR mouse assessed as reentrainment for 8 hrs advance of dark phase at 30 mg/kg, ip administered 1 hr before dark period once daily for 3 days by running-wheel activity assay; format: functional, organism-based; design: dose 30 mg/kg; in short: as §2

T1 sequence (P48039 whole entry): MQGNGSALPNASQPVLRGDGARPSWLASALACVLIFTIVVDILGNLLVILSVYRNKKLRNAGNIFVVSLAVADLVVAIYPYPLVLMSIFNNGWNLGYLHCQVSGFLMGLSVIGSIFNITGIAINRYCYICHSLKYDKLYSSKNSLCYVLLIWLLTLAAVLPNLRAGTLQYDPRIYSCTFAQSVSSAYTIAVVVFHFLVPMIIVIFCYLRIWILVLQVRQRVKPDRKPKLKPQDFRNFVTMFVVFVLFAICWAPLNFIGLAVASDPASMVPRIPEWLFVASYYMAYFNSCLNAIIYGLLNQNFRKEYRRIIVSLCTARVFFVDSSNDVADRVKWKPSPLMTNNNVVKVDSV

Row | Structure (SMILES) | Ki [1] | Ki [2] | Ratio Ki (Homo sapiens) | Ratio Ki [3] | EC50 [4] | Emax [5] | Emax [6] | Activity (Mus musculus [7]) | EC50 [8] | Activity (Mus musculus [9])
1 | CCC(=O)NCCC1=C(C(C)C)Cc2ccc3c(c21)CCO3 | 0.013 nM | 0.011 nM | 1.3 | – | – | – | – | – | – | –
2 | CC(=O)NCCC1=C(Cc2ccsc2)Cc2ccc3c(c21)CCO3 | 0.88 nM | 0.0067 nM | 132 | – | – | – | – | – | – | –
3 | CC(=O)NCCC1=C(c2ccccc2OC(C)C)Cc2ccc3c(c21)CCO3 | > 100 nM | 0.34 nM | > 292 | – | – | – | – | – | – | –
4 | COc1ccc(C2=C(CCNC(C)=O)c3c(ccc4c3CCO4)C2)cc1 | 3 nM | 0.037 nM | 81 | – | – | – | – | – | – | –
5 | CC(=O)NCCC1=C(C(C)C)Cc2ccc3c(c21)CCO3 | 0.024 nM | 0.018 nM | 1.3 | – | – | – | – | – | – | –
6 | CC(=O)NCCC1=C(c2cccc(C(C)C)c2)Cc2ccc3c(c21)CCO3 | 13 nM | 0.011 nM | 1200 | 19 | 3.02 nM | 72.8% | – | – | – | –
7 | CC(=O)NCCC1=C(Cc2ccccc2)Cc2ccc3c(c21)CCO3 | 2.7 nM | 0.0085 nM | 316 | – | 0.513 nM | – | 61.7% | – | – | –
8 | CC(=O)NCCC1=C(CC2CCCCC2)Cc2ccc3c(c21)CCO3 | 9.2 nM | 0.012 nM | 799 | 18 | 4.47 nM | – | 99% | Active | 1.32 nM | Active
9 | CC(C)C1=C(CCNC(=O)C(F)(F)F)c2c(ccc3c2CCO3)C1 | 0.032 nM | 0.01 nM | 3.1 | – | – | – | – | – | – | –
10 | CC(C)C1=C(CCNC(=O)C2CC2)c2c(ccc3c2CCO3)C1 | 0.11 nM | 0.035 nM | 3.2 | – | – | – | – | – | – | –
11 | CC(=O)NCCC1=C(Br)Cc2ccc3c(c21)CCO3 | 0.0087 nM | 0.014 nM | 0.61 | – | – | – | – | – | – | –
12 | CC(=O)NCCC1=C(c2cccnc2)Cc2ccc3c(c21)CCO3 | 0.069 nM | 0.034 nM | 2.1 | – | – | – | – | – | – | –
13 | CC(=O)NCCC1=CCc2ccc3c(c21)CCO3 | 0.045 nM | 0.022 nM | 2.1 | 10 | – | – | – | – | – | –
14 | CC(=O)NCCC1=C(c2csc3ccccc23)Cc2ccc3c(c21)CCO3 | 1.3 nM | 0.006 nM | 220 | – | – | – | – | – | – | –
15 | CC(=O)NCCC1=C(c2ccoc2)Cc2ccc3c(c21)CCO3 | 0.0065 nM | 0.0096 nM | 0.68 | – | – | – | – | – | – | –
16 | CCNC(=O)NCCC1=C(C(C)C)Cc2ccc3c(c21)CCO3 | 1.1 nM | 0.084 nM | 13 | – | – | – | – | – | – | –
17 | CC(=O)NCCC1=C(c2ccc(C(C)(C)C)cc2)Cc2ccc3c(c21)CCO3 | 1.4 nM | 0.77 nM | 1.8 | – | – | – | – | – | – | –
18 | COc1cccc(C2=C(CCNC(C)=O)c3c(ccc4c3CCO4)C2)c1 | 0.057 nM | 0.009 nM | 6.3 | – | – | – | – | – | – | –
19 | COc1ccccc1C1=C(CCNC(C)=O)c2c(ccc3c2CCO3)C1 | 1.1 nM | 0.02 nM | 53 | – | – | – | – | – | – | –
